# Compounds with a hit are over-represented: about 3.5% of the library has one in this group of screens.
# MrgX1 ag = agonists of human MrgX1 receptor, primary screen, HEK293 cells, Fluo-4 calcium flux. hit rate 0.44% among 310,000. Fluo-4 calcium fluorescence, agonist mode; stronger effect = higher value. Mas-related G-protein coupled receptor member X1 (Homo sapiens), Q96LB2. B-score at 10 µM;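 active means calcium response B-score plate-corrected fluorescence ratio at least 3 library SD, with starting fluorescence B-score inside 5 SD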
# Target sequence (Q96LB2 whole entry, looked up): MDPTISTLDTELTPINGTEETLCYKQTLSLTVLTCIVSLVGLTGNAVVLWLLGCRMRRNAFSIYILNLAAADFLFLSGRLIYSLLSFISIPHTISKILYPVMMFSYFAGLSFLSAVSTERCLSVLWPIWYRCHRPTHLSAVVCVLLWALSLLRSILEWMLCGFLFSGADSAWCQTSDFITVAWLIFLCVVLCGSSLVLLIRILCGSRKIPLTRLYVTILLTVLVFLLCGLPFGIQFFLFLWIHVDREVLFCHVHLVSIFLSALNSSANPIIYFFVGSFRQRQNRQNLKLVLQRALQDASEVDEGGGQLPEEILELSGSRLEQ
#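 times = overnight plating, then 30 min 37 °C plus 30 min room-temperature dye loading | assay system = stable human MrgX1 HEK293 cell line | input = fifteen thousand cells per well | signal = kinetic calcium dye fluorescence, Fluo-4 NW | dosing = compound delivered in addition one of three | read-out = B-scored fluorescence response ratio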
# MrgX1 allo act = positive allosteric modulators of MrgX1, primary screen, HEK293 cells, Fluo-4 calcium flux | Mas-related G-protein coupled receptor member X1 (Homo sapiens), Q96LB2 | FDSS; stronger effect = higher value | B-score at 10 µM | hit rate 0.63% among 310,000 | AID 588675, 2011;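 active means plate-corrected calcium response at least 3 library SD above typical, normal starting fluorescence, not activating the receptor alone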;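 further: compound read alongside a low EC10 to EC30 dose of BAM8-22 agonist; peak minus trough fluorescence over baseline measured at the second addition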
# RGS4 act = RGS4 potentiators or activators, primary screen, cell-based, HEK293 M3R inducible RGS4, calcium flux; AID 463111, 2010; hit rate 0.92% among 310,000; B-score at 10 µM; carbachol calcium flux Fluo4; stronger effect = lower value;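 active means B-score of the integrated calcium signal more than 4 SD below the library mean, with starting fluorescence not abnormally high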;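 further: negative B-score means reduced calcium response which marks RGS4 activation or potentiation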
#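 Also added: carbachol at ECmax as muscarinic agonist stimulus; Assay system: HEK293 cells with stable M3R and inducible RGS4; Timing: overnight RGS4 induction, 30 min dye load 37 °C, 20 min compound RT; Measured by: Fluo4-AM (2 µM) calcium-flux fluorescence, kinetic read.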
# RGS4 block = RGS4 inhibitors, primary screen, cell-based, HEK293 M3R inducible RGS4, calcium flux | Regulator of G-protein signaling 4 (Homo sapiens), P49798 | Fluo-4 calcium flux; stronger effect = higher value; triggered by carbachol at its EC20 | B-score at 10 µM | hit rate 0.45% among 310,000;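 active means B-score, a plate-corrected calcium signal, over three deviations above library mean, with baseline fluorescence within five deviations of library mean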;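 further: RGS4 expression induced by doxycycline in cells with stable M3 receptor; B-score is computed from the integrated fluorescence ratio over baseline after carbachol; higher B-score means a larger calcium signal and so more RGS4 inhibition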
# MrgX1 antagonist = antagonists of human MrgX1 receptor, primary screen, HEK293 cells, Fluo-4 calcium flux; Mas-related G-protein coupled receptor member X1 (Homo sapiens), Q96LB2; BAM8-22 antagonism; stronger effect = lower value; B-score at 10 µM; hit rate 1.3% among 310,000;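 active means calcium-response B-score plate-corrected more than 3 library SD below zero, starting fluorescence within 5 deviations, no agonist response on first addition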;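 further: peak minus trough fluorescence over baseline after final BAM8-22 challenge near maximal dose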
# Starred values were filed as active, the others as inactive; i = inactive; . = no result shown.
SMILES,MrgX1 ag,MrgX1 allo act,RGS4 act,RGS4 block,MrgX1 antagonist
CCOC(=O)c1cnc2c(C(F)(F)F)cccc2c1NCCCN1CCOCC1,i,i,i,i,i
O=C1CCCC(O)=C1N=Nc1ccc2c(c1)OCO2,i,i,i,i,-5.04*
COc1ccc(OC)c(NC(=O)NCc2cccnc2)c1,i,i,i,i,i
COc1ccc(Nc2nc(NCCN3CCOCC3)nc(Nc3ccc(OC)cc3)n2)cc1,i,i,i,i,i
CC(C)(C)CC(=O)Nc1ccc(-c2nnc3n2CCCCC3)cc1,i,i,i,i,i
O=C(NNC(=O)C1CCCCC1)c1ccncc1,i,i,i,i,i
Brc1cccc(-c2nnc3n2CCCCC3)c1,i,i,i,i,i
CC(OC(=O)CCN=C1NS(=O)(=O)c2ccccc21)C(=O)N(C)C1CCCCC1 (configuration not stated),i,i,i,i,i
O=C1NC(c2ccco2)Nc2sc3c(c21)CCN(Cc1ccccc1)C3 (configuration not stated),30*,i,.,.,i
COc1ccc(C(C)=O)cc1CSCc1cc(C(C)=O)ccc1OC,i,i,i,i,i
Cc1ccc(C(=O)NN2CCOCC2)cc1,i,i,i,i,-4.96*
C/C(=N\NC(=O)c1cccc([N+](=O)[O-])c1)c1cccs1,i,13.2*,i,i,i
Cc1ccc(NC2CCCN(C(=O)c3cccs3)C2)cc1C (configuration not stated),i,i,i,i,i
COc1ccc(N2CC(O)(c3ccc(F)cc3)[N+]3=C2CCCC3)cc1 (configuration not stated),i,i,i,i,i
COc1ccc(C2(c3ccc(OC)cc3)NC(=O)N(CC(=O)Nc3ccc(C(=O)N(C)C)cc3)C2=O)cc1,i,i,i,i,-6.42*
Cn1ncc(Cl)c1C(=O)N/N=C/c1ccccn1,i,i,i,i,-9.3*
Cc1cccc(NS(=O)(=O)c2c(C)[nH]c(C)c2C(=O)N2CCCC2)c1,i,i,i,i,i
Cc1nn(-c2ccccc2)c(Cl)c1C(=O)N1CCN(c2ncnc3c2cnn3-c2ccccc2)CC1,i,i,i,i,-7.65*
CCOC(=O)C1C(=O)NC(N2CCN(Cc3ccccc3)CC2)=NC1c1ccccc1 (configuration not stated),i,i,i,i,i
CN(C)/C=C1/C(=O)N(c2ccc([N+](=O)[O-])cc2)N=C1c1ccccc1,34.8*,i,i,i,i
CCC(=O)c1ccc(OCC(O)CN(CCc2ccccc2)Cc2ccccc2)cc1 (configuration not stated),i,i,-8.35*,i,i
CCOC(=O)c1c(NC(=O)CSc2c[nH]c3ccccc23)sc2c1CCC2,i,i,-7.1*,i,i
CCN=C1S/C(=C\c2ccc(OCC)c(OC)c2)C(=O)N1CC,i,i,i,i,-5.05*
Cc1c(N=C2N=C(NC(=O)c3cccs3)c3ccccc32)c(=O)n(-c2ccccc2)n1C,33*,i,i,i,i
O=C(CN(C1CCCCC1)S(=O)(=O)c1ccccc1)N1CCCC1,i,i,i,i,i
Cc1ccc(S(=O)(=O)c2cc3ccccc3oc2=O)cc1,i,i,i,i,i
O=C(CSc1ncn(-c2ccccc2)n1)Nc1ccc(Br)cn1,i,i,i,i,i
CCOC(=O)N1CCN(C(=O)c2ccc3c(=O)n(Cc4ccc(Cl)cc4)c(=S)[nH]c3c2)CC1,i,i,i,i,i
CC(C)C(NS(=O)(=O)c1cccc2nsnc12)C(=O)N1CCCCC1 (configuration not stated),i,i,i,i,i
Oc1ccccc1C=NCCN=Cc1ccccc1O,i,i,i,i,i

# Source: PubChem BioAssay
